From ChEMBL document CHEMBL1811777, “Rational design of potent, small, synthetic allosteric inhibitors of thrombin” (J Med Chem, 2011)
Active and inactive are the calls of the source. The rule behind the calls is not given here.

Legend:
Prothrombin [1] = molecular target: T1, Prothrombin (Homo sapiens, UniProt P00734); test: Inhibition of human alpha-thrombin assessed as spectrozyme TH hydrolysis after 10 mins by spectrophotometric analysis
Method in brief: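 Human α-thrombin (~5 nM initial) preincubated 10 min with inhibitor (4 μg/ml to 5 mg/ml stocks) at 25 °C. Buffer: 20 mM Tris-HCl pH 7.4, 100 mM NaCl, 2.5 mM CaCl2, 0.1% PEG 8000. Fractional residual activity fitted to logistic equation (Hill slope fixed at 1) for IC50 and efficacy ΔY.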

Plasma [2] = test: Anticoagulant activity in human plasma assessed as concentration required to double the activated partial thromboplastin time; format: functional
Plasma [3] = test: Anticoagulant activity in human plasma assessed as concentration required to double the prothrombin time; format: functional
Method in brief: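 One-stage recalcification PT on a fibrometer. 10 μL inhibitor brought to 100 μL with citrated human plasma, incubated 30 s at 37 °C, then 200 μL prewarmed thromboplastin added and clotting time recorded. Deionized water gave baseline clotting time. Duplicates; concentration doubling PT read from clotting time versus concentration.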

Prothrombin [4] = molecular target: T1, Prothrombin; test: Non-competitive inhibition of human alpha-thrombin assessed as spectrozyme TH hydrolysis at 1.5 to 30 uM by Michaelis-Menten equation analysis
Method in brief: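 Spectrozyme TH (10 to 600 μM) hydrolysed by 5–10 nM human thrombin at fixed inhibitor levels (0–30 μM) in 20 mM Tris-HCl pH 7.4, 37 °C. Initial rate taken from linear A405 rise with under 10% substrate consumption. KM and VMAX obtained by fitting the Michaelis-Menten equation.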

SMILES | IC50 (Prothrombin [1]; read-out: IC50) [µM] | IC50 (Prothrombin [1]; read-out: pIC50 (converted)) [µM] | inhibition (Prothrombin [4]) | 2aPTT (Plasma [2]) [µM] | 2PT (Plasma [3]) [µM]
COc1cc2oc(C)c(C(=O)N3CCOCC3)c2cc1OS(=O)(=O)O | > 2000 | – | – | – | –
COC(=O)c1c(C)oc2cc(OC)c(OS(=O)(=O)O)cc12 | > 3000 | – | – | – | –
COc1cc2oc(C)c(C(=O)N3CCOCC3)c2cc1OCc1oc2cc(OC)c(OS(=O)(=O)[O-])cc2c1C(=O)N1CCOCC1.[Na+] | > 7100 | – | – | >1000 | –
COc1cc2oc(C)c(C(=O)OC(C)(C)C)c2cc1OCc1oc2cc(OC)c(OS(=O)(=O)[O-])cc2c1C(=O)OC(C)(C)C.[Na+] | 7.3 | 7.24 | – | 355 | –
CCOC(=O)c1c(C)oc2cc(OC(=O)N3CCOCC3)c(OS(=O)(=O)O)cc12 | > 25000 | – | – | – | –
CCOC(=O)c1c(C)oc2cc(OC)c(OCc3oc4cc(OS(=O)(=O)O)c(OS(=O)(=O)O)cc4c3C(=O)OCC)cc12 | 365 | 363 | – | – | –
COc1cc2oc(C)c(C(=O)N3CCCCC3)c2cc1OS(=O)(=O)O | > 2000 | – | – | – | –
COC(=O)c1c(C)oc2cc(OC)c(OCc3oc4cc(OC)c(OS(=O)(=O)[O-])cc4c3C(=O)OC)cc12.[Na+] | 37 | 37.2 | – | >1000 | 850
CCOC(=O)c1c(C)oc2cc(OCc3oc4cc(OC)c(OS(=O)(=O)O)cc4c3C(=O)OCC)c(OS(=O)(=O)O)cc12 | 764 | 759 | – | – | –
CCOC(=O)c1c(C)oc2cc(OC(C)C)c(OCc3oc4cc(OC(C)C)c(OS(=O)(=O)O)cc4c3C(=O)OCC)cc12 | 30 | – | – | – | –
C=CCOC(=O)c1c(C)oc2cc(OC)c(OS(=O)(=O)O)cc12 | > 3000 | – | – | – | –
COCCOC(=O)c1c(C)oc2cc(OC)c(OCc3oc4cc(OC)c(OS(=O)(=O)[O-])cc4c3C(=O)OCCOC)cc12.[Na+] | 375 | – | – | >1000 | –
CCOC(=O)c1c(COc2cc3c(C(=O)OCC)c(CN4CCOCC4)oc3cc2OC)oc2cc(OC)c(OS(=O)(=O)O)cc12 | 129 | 129 | – | – | –
COc1cc2oc(C)c(C(=O)O)c2cc1OCc1oc2cc(OC)c(OS(=O)(=O)[O-])cc2c1C(=O)O.[Na+] | 374 | – | – | >1000 | –
CCOC(=O)c1c(CN2CCOCC2)oc2cc(OC)c(OS(=O)(=O)O)cc12 | > 7000 | – | – | – | –
CCOC(=O)c1c(C)oc2cc(OCC)c(OCc3oc4cc(OCC)c(OS(=O)(=O)[O-])cc4c3C(=O)OCC)cc12.[Na+] | 121 | – | – | 530 | –

The next lines start with results.

IC50 (Prothrombin [1]; read-out: IC50) [µM] | IC50 (Prothrombin [1]; read-out: pIC50 (converted)) [µM] | inhibition (Prothrombin [4]) | SMILES | 2aPTT (Plasma [2]) [µM] | 2PT (Plasma [3]) [µM]
> 16000 | – | – | CCOC(=O)c1c(C)oc2cc(OCOC)c(OS(=O)(=O)[O-])cc12.[Na+] | >1200 | –
> 2500 | – | – | CCOC(=O)c1c(C)oc2cc(OC)c(OS(=O)(=O)O)cc12 | – | –
> 3000 | – | – | COc1cc2oc(C)c(C(=O)OC(C)(C)C)c2cc1OS(=O)(=O)[O-].[Na+] | >2000 | –
> 2000 | – | – | COCCOC(=O)c1c(C)oc2cc(OC)c(OS(=O)(=O)O)cc12 | – | –
20600 | 20000 | – | CCOC(=O)c1c(C)oc2cc(OCC)c(OS(=O)(=O)O)cc12 | – | –
520 | – | – | CCOC(=O)c1c(C)oc2cc(OC(=O)c3ccc(OC)cc3)c(OS(=O)(=O)[O-])cc12.[Na+] | 1250 | 1200
60 | – | Active | CCOC(=O)c1c(C)oc2cc(OC)c(OCc3oc4cc(OC)c(OS(=O)(=O)[O-])cc4c3C(=O)OCC)cc12.[Na+] | 740 | 2100
13700 | – | – | CCOC(=O)c1c(C)oc2cc(OC(C)C)c(OS(=O)(=O)O)cc12 | – | –
